Assay outcomes from PubChem.
MIN6 prolif – MIN6 beta-cell proliferation induction | MIN6 cells proliferation, ATPlite luminescence, 48 h; cells starved in 0.2% serum; 100% = growth in 10% serum | AID 2380 | 0.29% of 330,000 active | proliferation, % at 10 µM;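 active = compounds whose signal lies at least 3.5 SD above the mean of all wells on their plate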;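 note: 0% = DMSO-treated cells in low-serum medium and 100% = 10% serum control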
hiPSC survival – hiPSC single-cell survival enhancement; 0.044% of 360,000 active; AID 602274; ATPlite luminescence; 100% = ROCK inhibitor wells, 0% = DMSO; survival enhancement, % at 20 µM; in the data active = survival enhancement above about 18%;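 note: cells exposed to compounds for 16 hours before the ATP read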
FLuc stim CS – affects firefly luciferase, flagging false hits in luciferase stimulation screens; ATPlite luciferase biochemical, luminescence, 10 min; 0 = ATP-free wells, 1 = DMSO control; activation factor at 10 µM; 200,000 tested, under 10 active; AID 1027;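 active = luciferase activation factor, scaled between plate controls, of at least 2 with compound at 10 µM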
Target sequence (P08659 whole entry, looked up): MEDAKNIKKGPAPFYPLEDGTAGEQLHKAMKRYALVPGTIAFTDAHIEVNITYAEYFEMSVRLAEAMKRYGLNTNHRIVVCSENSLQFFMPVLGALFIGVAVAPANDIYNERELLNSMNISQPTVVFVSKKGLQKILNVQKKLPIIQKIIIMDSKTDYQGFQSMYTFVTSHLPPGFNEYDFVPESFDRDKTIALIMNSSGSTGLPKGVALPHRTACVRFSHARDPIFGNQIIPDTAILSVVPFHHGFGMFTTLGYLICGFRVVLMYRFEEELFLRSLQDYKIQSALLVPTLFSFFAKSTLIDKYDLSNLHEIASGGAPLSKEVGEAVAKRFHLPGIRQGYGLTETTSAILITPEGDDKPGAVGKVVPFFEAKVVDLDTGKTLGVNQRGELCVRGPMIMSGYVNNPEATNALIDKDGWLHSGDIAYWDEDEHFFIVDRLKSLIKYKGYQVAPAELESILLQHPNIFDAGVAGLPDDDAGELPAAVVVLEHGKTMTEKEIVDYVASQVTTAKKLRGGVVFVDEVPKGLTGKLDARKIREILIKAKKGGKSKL
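assay system = Luciferase/luciferin detection reagent, cell-free biochemical luciferase assay | also added = ATP substrate | times = 10 min post-reagent at room temperature | measured by = luminescence from luciferase reaction | measure = luciferase activation, seen as luminescence increase over controls | benchmarks = low control with PBS replacing ATP, high control enzyme plus ATP without compound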
FLuc inh counter – inhibits firefly luciferase, flagging false hits in luciferase inhibition screens. 1.5% of 200,000 active. ATPLite firefly luciferase biochemical luminescence, 10 min. inhibition, % at 10 µM. P08659;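 active = inhibition above about 50% when tested at 10 µM, limit read from the data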
TRAIL sens C8 – caspase-8 TRAIL sensitization | NB7+C8 cells + TRAIL, ATPlite viability luminescence | inhibition (viability loss, TRAIL sensitization), % at 10 µM | 1% of 360,000 active;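 active = compounds causing at least 50% loss of cell viability in the single-dose screen, relative to plate controls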
PPC-1+TRAIL kill – PPC-1 cancer cell killing with TRAIL present; 0.41% of 220,000 active; PPC-1 cells + TRAIL, ATPLite viability luminescence; cell killing (% activity), % at 4 µM or 5 µM;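 active = cell killing above 50% in the first pass at 4 µM, then a duplicate retest at 5 µM averaging 50% or more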;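 note: plate controls were cells with TRAIL plus DMSO for no effect and medium-only wells lacking cells for full effect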
An asterisk follows results filed as active; / = not tested or not shown. The list is not random: actives were taken first. Their share in the collection is about 1.8%.

SMILES | MIN6 prolif | hiPSC survival | FLuc stim CS | FLuc inh counter | TRAIL sens C8 | PPC-1+TRAIL kill
COc1ccc(C(=O)Nc2cc(C)c(NC(=O)c3ccccn3)cn2)cc1 | -3.3 | -0.7 | / | / | 68.8* | /
COc1ccc(OCc2nc(N)nc(Nc3ccccc3OC)n2)cc1 | -0.1 | -2.4 | 1 | 3.0 | 28.3 | 14.7
Cc1ccnc(NC(=O)c2ccc(N3C(=O)CCC3=O)cc2)c1 | 0.0 | -1.1 | 0.2 | 78.6* | 26.3 | 16.0
C[C@H](CO)N1C[C@H](C)[C@@H](CN(C)S(=O)(=O)c2cccc(C#N)c2)OCc2cn(nn2)CCCC1=O | / | -1.2 | / | / | -18.5 | /
Nc1ncnc2c1ncn2[C@@H]1O[C@H](CNC(=O)[C@@H](N)C2CCCCC2)[C@@H](O)[C@H]1O | / | 0.2 | / | / | 8.6 | /
CCOc1ccccc1-c1nnc(SCC(=O)NC2(C#N)CCCC2)o1 | -3.5 | -2.9 | / | / | -11.2 | /
CCCNc1ncnc2c1cnn2-c1ccc(OC)cc1 | / | / | 0.6 | 43.1 | / | /
c1ccc(Nc2nnc(-c3cccnc3)s2)cc1 | -3.3 | -0.4 | / | / | 52.8* | /
Cc1ccc(-c2nn(-c3ccccc3)cc2NC(=O)CCl)cc1 | -6.8 | -1.1 | 0.9 | 5.8 | 56.4* | 28.5
CN(C)CCCN(C(=O)c1ccc(C(=O)c2ccccc2)cc1)c1nc2cc3c(cc2s1)OCO3 | -7.1 | -0.6 | / | / | 52.8* | /
CCCC1=NN(c2ccc([N+](=O)[O-])cc2)C(=O)/C1=C/N(C)C | 0.0 | -0.1 | 1 | -2.7 | -1.0 | 20.3
CCCc1ccc(OCC(=O)NNC(=O)c2cccnc2)cc1 | -0.3 | 2.8 | 0.9 | 5.7 | 0.3 | /
N#CC1(NC(=O)Cn2ncc(Cl)c(Cl)c2=O)CCCCC1 | -7.8 | 0.2 | / | / | 92.8* | /
Cc1cccc(/C=C2/Sc3ccc(C(=O)NCCCN4CCOCC4)cc3NC2=O)c1 | -4.6 | -0.4 | / | / | 13.0 | /
Cc1cc(C(=O)CSc2nnc(N)s2)c(C)n1Cc1cccs1 | 0.0 | -1.3 | 0.1 | 91.1* | 69.5* | 35.7
Cc1cccc(CS(=O)(=O)c2ncc(Cl)c(C(=O)Nc3nnc(C(C)C)s3)n2)c1 | -7.6 | 0.1 | / | / | 95.2* | /
CCn1nc(C(=O)NCCc2ccc(S(N)(=O)=O)cc2)c2ccccc2c1=O | 0.1 | 3.8 | 1.1 | -6.8 | 47.2* | -2.2
CCOC(=O)c1ccc2ncc(-c3ccccc3)nc2c1 | / | -0.2 | 0.3 | 74.3* | 17.5 | 23.6
CCn1cc(Cl)c(C(=O)Nc2ccc3c(c2)OCCO3)n1 | -1.9 | 0.0 | 0.3 | 73.8* | 52.0* | 48.2
COc1cc(-c2cnc3c(NC(C)=O)cc(-c4ccccc4CN(C)C)cn23)cc(OC)c1OC | / | -4.2 | / | / | -7.9 | /
O=C(CC1CCC1)Nc1cccc2c([N+](=O)[O-])cccc12 | 0.6 | -0.3 | / | / | 16.5 | /
O=C(N/N=C\c1cc(Cl)ccc1O)c1ccc(S(=O)(=O)N2CCCCC2)cc1 | 0.0 | -2.0 | 1.1 | -6.5 | 20.1 | 51.8*
O=C(NCCc1ccccn1)c1ccc(OC(F)F)cc1 | -1.0 | -1.8 | 0.3 | 65.2* | 36.5 | 32.0
COc1ccc(OCc2nc(C#N)c(NCCCn3ccnc3)o2)cc1 | 6.3 | 0.1 | 1 | -2.1 | 1.2 | -7.1
CCN1/C(=C/c2ccc3cc(C)ccc3[n+]2CC)Sc2ccc3sccc3c21 | -6.0 | -0.7 | / | / | 94.3* | /
SMILES | MIN6 prolif | hiPSC survival | FLuc stim CS | FLuc inh counter | TRAIL sens C8 | PPC-1+TRAIL kill
COC(=O)Cc1c(C)nc2nc(-c3ccc(C)cc3)[nH]n2c1=O | -5.6 | -1.6 | 0.5 | 50.0* | 27.0 | 5.0
CCOc1cc(/C=N/N=C(/N)c2nonc2N)cc(Br)c1OCc1ccc(Cl)cc1 | -5.0 | -2.5 | 1.1 | -6.9 | 57.0* | 9.0
Cc1cccc(NC(=S)NCc2ccc3c(c2)OCO3)c1 | 0.0 | 1.4 | 1.1 | -7.2 | -16.5 | 27.5
Cc1ccc(C(C)NC(=O)COC(=O)C2=COCCO2)cc1C (centres undefined) | -2.2 | -0.3 | / | / | 0.5 | /
COC(=O)c1ccc(-c2ccc(Cl)cc2)nc1C | 0.0 | 0.3 | 0.5 | 50.5* | 45.6 | 17.0
O=S(=O)(NC12CC3CC(CC(C3)C1)C2)c1ccc(F)cc1 | -2.3 | 1.8 | 1 | -3.3 | -4.1 | 4.6
Cc1cc(C(=O)Nc2sc3c(c2C#N)CCCC3)no1 | -5.2 | -1.4 | 0.2 | 83.7* | 51.8* | 20.5
Cc1cccc(NS(=O)(=O)c2ccc(C)c(NS(=O)(=O)c3cccs3)c2)c1 | 2.3 | -0.5 | / | / | 0.3 | /
CC1C(c2ccc3c(c2)OCO3)c2cc3c(cc2OC1N1CCOCC1)OCO3 (centres undefined) | / | -0.4 | / | / | 1.8 | /
CC(C)COC(=O)c1ccc2c(c1O)C(=O)c1ccccc1C2=O | -6.0 | -1.2 | 0.6 | 39.3 | 56.8* | 35.6
COC(=O)c1c(C)[nH]c(C(=O)/C=C/c2ccc(C)cc2)c1C | -4.4 | -0.9 | / | / | 11.1 | 5.1
CCC1SC(=NC(=O)c2ccc(Cl)c(Cl)c2)NC1=O (centres undefined) | -3.0 | -1.1 | 0.4 | 59.0* | 24.1 | 20.7
COc1ccc2nc(NC(=O)c3sc4nc(C)cc(C)c4c3N)sc2c1 | -2.9 | -0.4 | / | / | 40.9 | 41.1
O=C1CCC2(C(=O)O)Sc3ccccc3N12 (centres undefined) | -0.9 | 20.9* | 1.1 | -5.7 | -12.3 | 13.7
CC(C)Cc1ccc(C(C)CC2=CCC(CN(C)C)C2=O)cc1 (centres undefined) | / | -3.5 | / | / | 90.6* | /
CSCCC(NC(C)=O)C(=O)Oc1ccc2c3c(c(=O)oc2c1)CCCC3 (centres undefined) | / | -1.2 | 0.9 | 7.5 | 16.9 | 8.0
Cc1ccc(C(=O)COC(=O)c2cccs2)cc1 | -5.3 | -2.2 | 0.1 | 91.5* | 39.7 | 15.0
COc1cc(C(=O)Oc2ccccc2/C=N/NC(=O)c2ccc(C)c(Cl)c2)cc(OC)c1OC | -1.5 | -0.7 | 1 | -0.8 | 40.8 | 52.3*
N#Cc1ccccc1OCC(=O)N(Cc1nnc(-c2ccccc2Cl)o1)C1CC1 | 2.1 | -0.4 | / | / | 17.5 | /
C/C(=N\NC(=O)c1cc2ccccc2cc1O)c1ccccn1 | -6.8 | -0.4 | / | / | 58.3* | /
CN=c1scc(C)n1/N=C/c1ccc2c(c1)OCO2 | -3.4 | -5.7 | 0.4 | 57.5* | 60.8* | 33.7
O=C(COc1ncnc2ccccc12)Nc1ccccc1[N+](=O)[O-] | 0.1 | 0.3 | 1 | 1.8 | -15.0 | 14.9
Cn1c(=N)n(CC(=O)c2ccc(Br)s2)c2ccccc21 | 0.0 | -3.9 | 1.1 | -5.2 | 18.4 | 6.7
CCOc1ccc(-c2cc(C(=O)NCCCn3ccnc3)c3ccccc3n2)cc1 | -1.3 | 0.1 | 0.6 | 40.4 | 21.1 | 13.6
Cc1ccccc1-c1nc2sc(C)c(C)c2c(=O)o1 | -0.6 | -0.2 | / | / | -3.7 | /
COC(=O)Cc1c(C)nc2nc(-c3cccnc3)[nH]n2c1=O | -1.4 | 0.4 | 1 | 3.6 | -7.3 | 2.9
O=C(c1cnc(Cl)c(Cl)c1)N1CCN(S(=O)(=O)c2ccc3ccccc3c2)CC1 | -4.8 | -0.6 | / | / | 48.1* | /
